An excerpt weighted towards active compounds, which were near 2.3% of everything screened.
ABCB1 inh: ABCB1 efflux pump inhibitors, primary screen, cell-based, multiplex, flow cytometry, ABCG2 counter-screen; 0.067% of 190,000 active; inhibition, % at 6.6 µM; CCRF-Adr cells, JC-1 efflux; AID 1326, 2008; ATP-dependent translocase ABCB1 (Homo sapiens), P08183; in the data active = inhibition above about 40%;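 note: 0% = vehicle and 100% = reference inhibitor; higher value means more JC-1 retained so stronger ABCB1 efflux block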
Insulin prom up: insulin promoter activators in MIN6 cells, imaging, high-content screening, mouse beta cells; z-score at 5 µM; 0.3% of 190,000 active; MIN6 insulin promoter-GFP reporter; active compounds read high;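 active = z-score above 3 at 5 µM with at least 500 cells counted in the well; inconclusive = wells under 500 cells, flagged as cytotoxic or low count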
Autophagy mod: autophagy modulators in MEF cells, primary screen, imaging, high-content, MEF GFP-LC3; MEF GFP-LC3 puncta imaging; test concentration mostly 10 µM; calls only at 10 µM (by protocol); 0.98% of 190,000 active; AID 463193, 2010;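 active = percentage of spot-positive cells more than 3 SD above its plate mean, without a fluorescence outlier flag or 80% toxicity; inconclusive = no clear call, values can overlap the other calls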;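 note: spot-positive cell cutoff set from DMSO-treated cells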
ROMK primary: ROMK potassium channel modulators, primary screen, cell-based, thallium flux, MLSMR library; 2% of 130,000 active; ATP-sensitive inward rectifier potassium channel 1 (Homo sapiens), P48048; B-score at 10 µM; Tet-inducible ROMK, thallium flux fluorescence; actives lie on both sides; AID 1918, 2009;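 active = signal ratio slope over the read window, or its plate-corrected B-score, at least 3 SD from the plate mean, either direction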;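 note: B-score of the F/F0 ratio slope over 7 to 12 s after thallium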
ABCG2 inh: ABCG2 efflux pump inhibitors, primary screen, multiplex with ABCB1, IgMXP3 cells, flow cytometry; Broad substrate specificity ATP-binding cassette transporter ABCG2 (Homo sapiens), Q9UNQ0; JC-1 efflux; inhibition, % at 6.6 µM; 0.1% of 190,000 active; AID 1325, 2008;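 active = inhibition above 80%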;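 note: 0% = DMSO and 100% = nicardipine control wells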
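Incubation: cells with compound and JC-1, 10 min at 25 °C, rotating, no wash / Test system: IgMXP3 (ABCG2) plus far-red-tagged CCRF-Adr (ABCB1) cells / Compound dosing: one concentration, 6.6 µM final / Also added: JC-1 fluorescent substrate / Evaluation: efflux inhibition in percent versus controls / Detection: flow cytometry, 530 nm JC-1 signal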
sdo1 growth: growth rescue of sdo1-depleted yeast, primary screen, S. cerevisiae, bone marrow failure model; S. cerevisiae sdo1-depleted JHY4D growth rescue, OD600 30 h; active compounds read high; pdr5 snq2 efflux-pump mutant strain; z-score at 10 µM; 0.21% of 140,000 active; AID 817, 2007;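 active = z-score above 3 at both the 24 hr and the 30 hr optical density reads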;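 note: z-score against mean and SD of all compound wells on the same plate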
ABCB1 confirm: ABCB1 efflux pump inhibitors, confirmation, cell-based, single point, ABCG2 counter-screen; shares compounds with ABCG2 inh; CCRF-Adr cells, JC-1 efflux, flow cytometry; inhibition, % at 6.6 µM; 7% of 270 active; AID 1451, 2008;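 active = inhibition of pump activity above 50%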;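 note: 0% = DMSO and 100% = nicardipine full pump inhibition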
ABCG2 confirm: ABCG2 efflux pump inhibitors, confirmation, single point, IgMXP3 cells, ABCB1 counter-screen paired; shares compounds with ABCG2 inh; JC-1 efflux, flow cytometry; inhibition, % at 6.6 µM; 6% of 270 active; AID 1453, 2008;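 active = inhibition above 50%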;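 note: 0% = DMSO wells and 100% = nicardipine pump inhibitor wells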
IgMXP3 fluor: compound autofluorescence in ABCG2-expressing IgMXP3 cells, confirmation, artefact control for ABC transporter inhibitor project, cell-based, 488/530 nm, flow cytometry; shares compounds with ABCG2 inh; compound autofluorescence 488/530 nm; active compounds read high; fluorescence at 6.6 µM; 30% of 270 active; AID 1480, 2009;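 active = fluorescence in ABCG2-expressing cells above the plate's control-well mean plus 3 SD, cut at about 15 in these data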;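 note: median cell fluorescence with compound minus that of DMSO-treated control cells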
CCRF-Adr fluor: compound autofluorescence in ABCB1-expressing CCRF-Adr cells, confirmation, artefact control for ABC transporter inhibitor project, cell-based, 488/530 nm, flow cytometry; shares compounds with ABCG2 inh; compound autofluorescence 488/530 nm; active compounds read high; fluorescence at 6.6 µM; 30% of 270 active; AID 1483, 2009;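 active = fluorescence beyond the plate control mean plus 3 SD, with a fluorescence-to-maximum score over 2, cut at about 25 in these data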
Active calls of the source: *; i = inactive; ? = inconclusive; / = not tested or not shown; + = active, no number.

SMILES	ABCB1 inh	Insulin prom up	Autophagy mod	ROMK primary	ABCG2 inh	sdo1 growth	ABCB1 confirm	ABCG2 confirm	IgMXP3 fluor	CCRF-Adr fluor
O=C(Nc1cc(C(F)(F)F)ccc1N1CCOCC1)c1ccco1	0	-0.24	i	0.3	2	-0.58	/	/	/	/
CCCCN1C(=O)/C(=C/C=C2\Oc3ccccc3N2CC)SC1=S	39	/	+	/	89*	/	23	11	162*	423*
CCOC(=O)/C(C#N)=C\c1cc(C)n(-c2ccccc2)c1C	4	0.78	i	/	81*	-0.46	4	26	-1.2	-2.1
CN(C)S(=O)(=O)c1cc(NC(=O)CN2CCN(c3ccccc3O)CC2)ccc1Cl	0	-1.2	i	-0.19	0	/	/	/	/	/
COc1cccc(CNC(=O)C(=O)NCC(c2ccco2)N2CCOCC2)c1 (stereo not drawn)	65*	0.08	i	/	65	0.84	0	1	-0.14	4.3
COc1ccc(/C=N/NC(=O)c2cccnc2)cc1CN1CCN(c2ccc(F)cc2)CC1	45*	0.07	i	-0.029	9	/	35	12	-1.8	-3.8
CCOc1ccccc1CNCCNC(=O)c1nonc1N	/	1.5	/	/	/	/	/	/	/	/
CCOc1cc(N2CCOCC2)c(OCC)cc1NC(=O)COC(=O)c1cc(C)cc(C)c1	4	0.04	i	/	106*	-0.29	9	45	-2	-4.3
O=C(CN1C(=O)CCC1=O)Nc1cccc(NC(=O)CN2C(=O)CCC2=O)c1	1	0.05	i	1.3	2	/	/	/	/	/
CC(O)CNc1nc2c(c(=O)n(C)c(=O)n2C)n1Cc1cccc(Br)c1 (stereo not drawn)	1	?	i	-0.26	91*	-0.44	-38	35	12	114*
Cc1cc(C)nc(-n2nc(C)c3c(C(F)(F)F)cc(=O)[nH]c32)n1	3	/	i	0.28	72	0.34	0	32	3.6	7.2
OC(CNC1CCCC1)COc1ccc(-c2ccccc2)cc1 (stereo not drawn)	1	-0.66	i	-3.4	14	/	/	/	/	/
Cc1ccc2sc(-c3ccc(NC(=O)/C=C\C(=O)O)cc3)nc2c1	0	0.79	i	0.95	-1	/	/	/	/	/
Cc1sc2ncnc(NCC3COc4ccccc4O3)c2c1C (stereo not drawn)	0	-1.9	i	/	82*	-1	1	28	-2.1	-3
N#Cc1ccc(COC(=O)c2ccc(N3CCCC3)c([N+](=O)[O-])c2)cc1	0	0.72	i	/	90*	1	5	38	-2.3	-4.4
O=C(Nc1ccc(Cl)cc1)NN1CC(=O)N(c2cccc(C(F)(F)F)c2)CC1=O	/	-0.55	/	-0.71	/	/	/	/	/	/
COc1ccc(OCC(=O)N/N=C(\C)CC(=O)Nc2cccc([N+](=O)[O-])c2)cc1	0	-0.05	i	-0.0013	11	/	/	/	/	/
CCOc1ccc(OCC)c(NC(=O)CN2CCN(c3ccc(C)cc3C)CC2)c1	3	/	i	-0.16	81*	-1.1	11	32	8.8	-1.8
O=C(NNC1CC(=O)N(c2ccc(Cl)cc2)C1=O)c1ccco1 (stereo not drawn)	0	0.14	i	-0.11	1	/	/	/	/	/
O=C(CSc1nnc(-c2cccs2)o1)N1CCCCC1	0	0.1	i	/	0	0.32	/	/	/	/
O=c1cc(-c2ccccc2)[nH][nH]1	82*	0.28	i	1.6	-2	-0.11	1	-2	-1.1	0.06
Cc1ccc2c(c1)N(C(=O)CSc1nncn1C)C(C)(C)c1ssc(=S)c1-2	-2	-0.34	i	/	-4	-0.02	/	/	/	/
Cn1cccc1/C=C(/C#N)c1ccc(F)cc1	1	-0.03	i	-0.67	15	/	/	/	/	/
N#CC(C#N)=C1C=C2C=C(N3CCCCCC3)CCC2CC1 (stereo not drawn)	116*	/	?	/	55	-0.94	138*	46	46*	131*
CCOc1ccc(NC(=O)c2cccc3c2C(=O)N(CCOC)C3)cc1	3	/	i	/	82*	-0.83	9	52*	7.4	12
SMILES	ABCB1 inh	Insulin prom up	Autophagy mod	ROMK primary	ABCG2 inh	sdo1 growth	ABCB1 confirm	ABCG2 confirm	IgMXP3 fluor	CCRF-Adr fluor
CC(=O)Nc1ccc(Nc2ccc(S(=O)(=O)C(F)(F)F)cc2[N+](=O)[O-])cc1	1	1.1	i	/	92*	-0.39	1	55*	-2.2	-4.4
COc1ccc(NC(=O)CCC2CCCCC2)cc1S(=O)(=O)N1CCCCC1	2	-0.23	i	/	81*	0.39	26	9	8	11
CCN1CCN(C2=CC3=CC(=C(C#N)C#N)CCC3CC2)CC1 (stereo not drawn)	70*	/	?	/	55	/	23	46	35*	93*
O=C(COc1ccc(Cl)cc1Cl)N1CCCC1	1	0.42	i	-0.52	2	0.62	/	/	/	/
O=C(CC1SC(=Nc2ccccc2)N(CCO)C1=O)Nc1ccccc1 (stereo not drawn)	0	0.83	i	-0.7	3	/	/	/	/	/
O=C1c2sc3nc4c(c(=O)n3c2C(=O)N1c1ccccc1)CCC4	0	0.23	i	1.4	1	-1.5	/	/	/	/
O=Cc1c(Cl)[nH]c(=O)n1-c1ccccc1	4	/	i	0.39	104*	/	2	4	-0.84	-0.94
COc1cccc(/C=N/NC(=O)CC2C(=O)NN=C2C)c1OC (stereo not drawn)	0	0.7	i	/	1	-0.95	/	/	/	/
CCOC(=O)C1=C(c2ccccc2)Nc2ncnn2C1c1ccc(C(=O)O)cc1 (stereo not drawn)	/	-0.25	/	/	/	/	/	/	/	/
CCC(C)NC(=O)CSc1nc2cc3c(cc2c(=O)n1Cc1ccco1)OCO3 (stereo not drawn)	2	0.1	i	1.1	8	/	/	/	/	/
O=C(CSc1n[nH]c(-c2ccco2)n1)Nc1sc2c(c1C(=O)Nc1ccccc1)CCCC2	0	-0.03	i	-0.67	1	-1.1	/	/	/	/
